Assay results taken from ChEMBL document CHEMBL1955787, “Design and synthesis of novel magnolol derivatives as potential antimicrobial and antiproliferative compounds” (Eur J Med Chem, 2012).
In brackets after ≈: the same amount, converted by molar mass. Activity calls are given as the source filed them. The rule behind the calls is not given here.

Key:
Aspergillus fumigatus = experiment: Antifungal activity against Aspergillus fumigatus LSI-II; assay type: functional
Staphylococcus aureus [1] = experiment: Antibacterial activity against Staphylococcus aureus ATCC 29213 treated for 24 hrs followed by compound treated at 2 to 16 times MIC measured after 24 hrs by micro dilution method; assay type: functional; settings: ATCC 29213, 24 h
Enterococcus [2] = experiment: Antibacterial activity against vancomycin-resistant Enterococcus after 24 hrs by micro dilution method; assay type: functional
How it was run: (§1)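 Broth microdilution in Mueller Hinton broth, two-fold serial dilutions, final 0.25 to 256 µg mL-1. Inoculum from 24 h culture in saline, set to 0.5 McFarland, diluted to a final 5 × 10^6 CFU mL-1. Plates held at 37 °C for 24 h and read by eye. MIC is the lowest concentration with no turbidity.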

Enterococcus [3] = experiment: Antibacterial activity against vancomycin-resistant Enterococcus treated for 24 hrs followed by compound treated at 2 to 16 times MIC measured after 24 hrs by micro dilution method; assay type: functional
How it was run: (§2)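 MBC taken from the same 24 h microdilution plates (Mueller Hinton broth, final inoculum 5 × 10^6 CFU mL-1, 37 °C). […] Spots were incubated 24 h and colonies counted. MBC is the lowest concentration giving a 3 log drop from the starting inoculum.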

Staphylococcus aureus [4] = experiment: Antibacterial activity against methicillin-resistant Staphylococcus aureus 15187 treated for 24 hrs followed by compound treated at 2 to 16 times MIC measured after 24 hrs by micro dilution method; assay type: functional; settings: Staphylococcus aureus, 15187, 24 h; how it was run: as §2
Staphylococcus aureus [5] = experiment: Antibacterial activity against Staphylococcus aureus ATCC 29213 after 24 hrs by micro dilution method; assay type: functional; settings: ATCC 29213, 24 h
How it was run: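 Broth microdilution in Mueller Hinton broth. Inoculum from a 24 h culture in saline, set to 0.5 McFarland and diluted to a final 5 × 10^6 CFU mL-1. Two-fold serial dilutions, final 0.25–256 µg mL-1. Incubated 37 °C for 24 h and read visually. MIC is the lowest concentration with no turbidity.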

HL-60 = experiment: Antiproliferative activity against human HL60 cells after 48 hrs by sulforhodamine B assay; assay type: functional, cell-based; settings: HL-60, 48 h
How it was run: (§3)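 Sulforhodamine B assay following NCI guidelines. Log-phase cells seeded at 10^4 cells/well and allowed to attach for 24 h at 37 °C, 5% CO2. Exposed 48 h to 1:10 serial dilutions, four replicate wells per condition. Fixed with 50% cold TCA for 1 h at 4 °C, stained, dye dissolved in tris buffer, OD read at 540 nm. Blank-subtracted growth expressed relative to untreated (100%) and reported as IC50.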

MOLT-4 = experiment: Antiproliferative activity against human MOLT4 cells after 48 hrs by sulforhodamine B assay; assay type: functional, cell-based; settings: MOLT-4, 48 h; how it was run: as §3
PC-3 = experiment: Antiproliferative activity against human PC3 cells after 48 hrs by sulforhodamine B assay; assay type: functional, cell-based; settings: PC-3, 48 h; how it was run: as §3
Candida albicans = experiment: Antifungal activity against Candida albicans ATCC 90028; assay type: functional
Staphylococcus aureus [6] = experiment: Antibacterial activity against methicillin-resistant Staphylococcus aureus 15187 after 24 hrs by micro dilution method; assay type: functional; settings: Staphylococcus aureus, 15187, 24 h; how it was run: as §1

Compound | MIC (Aspergillus fumigatus) | MBC (Staphylococcus aureus [1]) | MIC (Enterococcus [2]) | MBC (Enterococcus [3]) | MBC (Staphylococcus aureus [4]) | MIC (Staphylococcus aureus [5]) | IC50 (HL-60) | IC50 (MOLT-4) | IC50 (PC-3) | MIC (Candida albicans) | MIC (Staphylococcus aureus [6])
C=CCc1cc(O)c(O)c(-c2cc(CC=C)cc(OC)c2O)c1 | inactive | 16 µg/mL (≈ 51.2 µM) | 32 µg/mL (≈ 102 µM) | 128 µg/mL (≈ 410 µM) | 64 µg/mL (≈ 205 µM) | 16 µg/mL (≈ 51.2 µM) | > 100 µM | > 100 µM | > 100 µM | inactive | 16 µg/mL (≈ 51.2 µM)
CCCc1ccc(O)c(-c2cc(CCC)cc(Cl)c2O)c1 | inactive | > 256 µg/mL | > 256 µg/mL | > 256 µg/mL | > 256 µg/mL | > 256 µg/mL | 85 µM | > 100 µM | > 100 µM | inactive | > 256 µg/mL
CCCc1cc(I)c(O)c(-c2cc(CCC)cc(I)c2O)c1 | inactive | 64 µg/mL (≈ 123 µM) | 64 µg/mL (≈ 123 µM) | 64 µg/mL (≈ 123 µM) | 64 µg/mL (≈ 123 µM) | 64 µg/mL (≈ 123 µM) | 7 µM | 18 µM | 7 µM | inactive | 64 µg/mL (≈ 123 µM)
C=CCc1cc(O)c(O)c(-c2cc(CC=C)cc(O)c2O)c1 | 64 µg/mL (≈ 215 µM) | 8 µg/mL (≈ 26.8 µM) | 16 µg/mL (≈ 53.6 µM) | 32 µg/mL (≈ 107 µM) | 16 µg/mL (≈ 53.6 µM) | 8 µg/mL (≈ 26.8 µM) | > 100 µM | > 100 µM | > 100 µM | 128 µg/mL (≈ 429 µM) | 16 µg/mL (≈ 53.6 µM)
CCCc1ccc(O)c(-c2cc(CCC)cc(I)c2O)c1 | inactive | > 256 µg/mL | > 256 µg/mL | > 256 µg/mL | > 256 µg/mL | > 256 µg/mL | 45 µM | 60 µM | 63 µM | inactive | > 256 µg/mL
CCCCc1cc(Cl)c(O)c(-c2cc(CCCC)cc(Cl)c2O)c1 | inactive | 8 µg/mL (≈ 21.8 µM) | 8 µg/mL (≈ 21.8 µM) | 16 µg/mL (≈ 43.6 µM) | 8 µg/mL (≈ 21.8 µM) | 8 µg/mL (≈ 21.8 µM) | 90 µM | > 100 µM | > 100 µM | inactive | 8 µg/mL (≈ 21.8 µM)
CCCCc1ccc(O)c(-c2cc(CCCC)cc(Cl)c2O)c1 | inactive | > 256 µg/mL | > 256 µg/mL | > 256 µg/mL | > 256 µg/mL | > 256 µg/mL | > 100 µM | > 100 µM | > 100 µM | inactive | > 256 µg/mL
O=C(O)c1cn(C2CC2)c2cc(N3CCNCC3)c(F)cc2c1=O [CIPROFLOXACIN] | – | 0.5 µg/mL (≈ 1.51 µM) | 32 µg/mL (≈ 96.6 µM) | 64 µg/mL (≈ 193 µM) | 8 µg/mL (≈ 24.1 µM) | 0.25 µg/mL (≈ 0.754 µM) | – | – | – | – | 8 µg/mL (≈ 24.1 µM)
CCCc1cc(Cl)c(O)c(-c2cc(CCC)cc(Cl)c2O)c1 | inactive | 4 µg/mL (≈ 11.8 µM) | 8 µg/mL (≈ 23.6 µM) | 8 µg/mL (≈ 23.6 µM) | 4 µg/mL (≈ 11.8 µM) | 4 µg/mL (≈ 11.8 µM) | > 100 µM | > 100 µM | > 100 µM | inactive | 4 µg/mL (≈ 11.8 µM)
CCCCc1ccc(O)c(-c2cc(CCCC)cc(Br)c2O)c1 | inactive | 2 µg/mL (≈ 5.3 µM) | 1 µg/mL (≈ 2.65 µM) | 2 µg/mL (≈ 5.3 µM) | 1 µg/mL (≈ 2.65 µM) | 2 µg/mL (≈ 5.3 µM) | 25 µM | 35 µM | 74 µM | inactive | 1 µg/mL (≈ 2.65 µM)
